The text below walks through data of ChEMBL document CHEMBL5042548, “Multiparameter Optimization of Oxidative Phosphorylation Inhibitors for the Treatment of Pancreatic Cancer” (J Med Chem, 2022).

Structures are written as SMILES. The source made the active and inactive calls. No cut-off for these calls is given here. Bounds are passed on as bounds.

Series [1] can be described thus: Metabolic stability in mouse liver microsomes assessed as half life at 10 uM measured up to 60 mins in presence of NADPH by LC-MS/MS analysis. In kind it is ADME, Microsome. The settings on record: liver microsomes. On the technique in general: Liver microsomes are a subcellular fraction often used to study metabolism.
Series [2] has as its system MIA PaCa-2. The experiment in a line: Cytotoxicity against human MIA PaCa-2 cells assessed as inhibition of cell growth incubated for overnight in glucose-containing medium followed by compound addition and measured after 3 days by MTT assay. In kind it is functional, cell-based. To be noted: MIA PaCa-2, 72 h. A digest of the protocol: (§1)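 MIA PaCa-2 3-day MTT in glucose medium (RPMI 1640 + 10% FBS) or galactose medium (glucose-free RPMI + 10 mM galactose + 10% FBS). Galactose wells are seeded at 8000 cells/well. MTT read-out is at 570 nm after DMSO solubilization. IC50 is by nonlinear regression; ≥3 independent experiments.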
(Tetrazolium assays rely on reduction of a dye to a coloured formazan, in cell work by metabolically active cells.)

The subject of series [3] is MIA PaCa-2. The experiment in a line: Cytotoxicity against human MIA PaCa-2 cells assessed as inhibition of cell growth incubated for overnight in glucose-containing medium followed by compound addition and measured after 7 days by MTT assay. In kind it is functional, cell-based. To be noted: MIA PaCa-2, 168 h. A digest of the protocol: (§2)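 7-day MTT in glucose medium (RPMI 1640 + 10% FBS). Seeding is 200 cells/well for MIA PaCa-2 and 300 cells/well for BxPC-3, overnight at 37 °C, 5% CO2, before compound. MTT 3 mg/mL is added for 4 h, then DMSO, and absorbance is read at 570 nm. IC50 is by nonlinear regression; ≥3 independent experiments.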

Series [4] is described as follows: Metabolic stability in human liver microsomes assessed as half life at 10 uM measured up to 60 mins in presence of NADPH by LC-MS/MS analysis. In kind it is ADME, Microsome. The settings on record: liver microsomes.
The test system of series [5] is MIA PaCa-2. The experiment in a line: Cytotoxicity against human MIA PaCa-2 cells assessed as inhibition of cell growth incubated for overnight in galactose-containing medium followed by compound addition and measured after 3 days by MTT assay. It is filed as functional, cell-based. To be noted: MIA PaCa-2, 72 h. A digest of the protocol: as §1
Series [6] can be described thus: Inhibition of oxidative phosphorylation in human MIA PaCa-2 cells assessed as reduction in ATP production incubated for 24 hrs in glucose-containing medium by celltiter-glo luminescence cell viability assay. It is filed as functional, cell-based. The settings on record: MIA PaCa-2, 24 h. A digest of the protocol: (§3)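 MIA PaCa-2 cells are seeded at 10000 cells/well in glucose RPMI + 10% FBS or in glucose-free RPMI + 10 mM galactose + 10% FBS. Total ATP is measured by CellTiter-Glo luminescence 24 h after compound. IC50 is by nonlinear regression; ≥3 independent experiments.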
Background: Cellular ATP, detected with luciferase, serves as a proxy for viable cell number.

A short description of series [7]: Toxicity in C57BL/6 mouse allografted with mouse Panc02 cells assessed as drug tolerability at 15 mg/kg, ip administered once a day for 28 days. It is filed as organism-based. The settings on record: in vivo, 672 h, time 28 day.
A further series concerns BXPC-3. Nature of the series: Cytotoxicity against human BXPC-3 cells assessed as inhibition of cell growth incubated for overnight in glucose-containing medium followed by compound addition and measured after 7 days by MTT assay. It is filed as functional, cell-based. The settings on record: BXPC-3, 168 h. A digest of the protocol:
as §2

Series [8] in a line: Inhibition of oxidative phosphorylation in human MIA PaCa-2 cells assessed as reduction in ATP production incubated for 24 hrs in galactose-containing medium by celltiter-glo luminescence cell viability assay. The settings on record: MIA PaCa-2, 24 h. It is filed as functional, cell-based. A digest of the protocol: as §3
Series [9] is described as follows: Toxicity in C57BL/6 mouse allografted with mouse Panc02 cells assessed as body weight loss at 15 mg/kg, ip administered once a day for 28 days and measured twice per week. In kind it is organism-based. To be noted: in vivo, 672 h, time 28 day. A digest of the protocol: (§4)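 Female C57BL/6 mice, 6-10 weeks old, get 5×10^6 Pan02 cells s.c. in the right flank and are randomized at ~100 mm3 (n = 5/group). Dosing is daily for 28 days. Vehicle is 10% DMSO/50% PG/40% saline, except 15 mg/kg uses 10% DMSO/60% PG/30% saline. Caliper volume (length×width²)/2 and body weight are recorded twice weekly.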

Series [10] in a line: Terminal elimination half life in CD-1 mouse at 2 mg/kg, iv. In kind it is ADME, organism-based. To be noted: in vivo, read-out: LambdaZ (converted). A digest of the protocol:
(§5)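 Plasma PK in CD-1 mice after single i.v. (2 mg/kg) or p.o. (10 mg/kg) dosing. Parameters come from non-compartmental analysis. Bioavailability = (AUC_po×Dose_iv)/(AUC_iv×Dose_po)×100%. Terminal t1/2 is taken from ≥3 points in the terminal phase.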

Series [11] is described as follows: AUC(0 to t) in CD-1 mouse at 10 mg/kg, po. Set-up: dose 10 mg/kg. The settings on record: in vivo. It is filed as ADME, organism-based. A digest of the protocol: as §5
Series [12] is described as follows: AUC (0 to infinity) in CD-1 mouse at 2 mg/kg, iv. It is filed as ADME, organism-based. More on the design: route intravenous, time infinity, dose 2 mg/kg. The settings on record: in vivo. A digest of the protocol:
as §5

Series [13] can be described thus: Terminal elimination half life in CD-1 mouse at 10 mg/kg, po. In kind it is ADME, organism-based. To be noted: in vivo, read-out: LambdaZ (converted). A digest of the protocol:
as §5

Series [14] is described as follows: Toxicity in C57BL/6 mouse allografted with mouse Panc02 cells assessed as drug tolerability at 10 mg/kg, po administered once a day for 28 days. It is filed as organism-based. To be noted: in vivo, 672 h, time 28 day.
A short description of series [15]: Oral bioavailability in CD-1 mouse at 10 mg/kg. In kind it is ADME, organism-based. The settings on record: in vivo. A digest of the protocol:
as §5

Series [16] in a line: AUC(0 to t) in CD-1 mouse at 2 mg/kg, iv. In kind it is ADME, organism-based. More on the design: dose 2 mg/kg. The settings on record: in vivo. A digest of the protocol:
as §5

Series [17] is described as follows: AUC (0 to infinity) in CD-1 mouse at 10 mg/kg, po. It is filed as ADME, organism-based. More on the design: route oral, time infinity, dose 10 mg/kg. To be noted: in vivo. A digest of the protocol: as §5
A short description of series [18]: Clearance in CD-1 mouse at 2 mg/kg, iv. It is filed as ADME, organism-based. The settings on record: in vivo. A digest of the protocol:
as §5

Series [19] can be described thus: Initial plasma concentration in CD-1 mouse at 2 mg/kg, iv. It is filed as ADME, organism-based. A digest of the protocol:
as §5

A short description of series [20]: Volume of distribution at steady state in CD-1 mouse at 2 mg/kg, iv. It is filed as ADME, organism-based. The settings on record: in vivo, read-out: Vdss. A digest of the protocol: as §5
The nature of series [21]: Clearance in CD-1 mouse at 10 mg/kg, po. It is filed as ADME, organism-based. To be noted: in vivo. A digest of the protocol:
as §5

Series [22] is described as follows: Toxicity in C57BL/6 mouse allografted with mouse Panc02 cells assessed as body weight loss at 10 mg/kg, po administered once a day for 28 days and measured twice per week. In kind it is organism-based. To be noted: in vivo, 672 h, time 28 day. A digest of the protocol:
as §4

Series [23] in a line: Inhibition of oxidative phosphorylation complex I in human MIA PaCa-2 cells assessed as reduction in NAD+/NADH ratio incubated for 48 hrs in glucose-containing medium by NAD/NADH-Glo assay. It is filed as cell-based. The settings on record: MIA PaCa-2, 48 h. A digest of the protocol:
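MIA PaCa-2 cells at 5×10^3/well are treated next day for 48 h in RPMI 1640 + 10% FBS. After a PBS wash, cells are lysed with bicarbonate buffer/1% DTAB. Lysate is split: NAD+ with 0.4 N HCl at 60 °C for 15 min, NADH heated directly, then neutralized. NAD/NADH-Glo luminescence is read after 30 min. IC50 is by nonlinear regression.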

For the next series, the system named is Panc02. Nature of the series: Antitumor activity against Panc02 cells allografted in C57BL/6 mouse syngeneic model assessed as tumor growth inhibition at 10 mg/kg, po administered once daily for 28 days and measured twice per week. In kind it is functional, organism-based. To be noted: time 28.0 day. A digest of the protocol:
as §4

As to `O=C([C@@H]1CCCN(S(=O)(=O)c2ccc(S(=O)(=O)N3CC[C@@H](O)C3)cc2)C1)N1CCC(F)(F)CC1`, the half-life at 10 µM was 0.437 h in series [1] and 0.517 h in [4]. Moreover, the IC50 (commonly the concentration that gives 50% inhibition) in the series with MIA PaCa-2 [2] is greater than 3000 nM; in the series on MIA PaCa-2 [3], 210 nM; with MIA PaCa-2 [5], 135 nM; in series [6], greater than 3000 nM; in the series on BXPC-3, 330 nM; in [8] it was 123 nM. The Activity result in series [7] and in [9] was “Non-Toxic” throughout.

On to `CC(C)S(=O)(=O)c1ccc(S(=O)(=O)N2CCC[C@@H](C(=O)N3CCC(F)(F)CC3)C2)cc1`, for which the half-life in series [10] was 1.42 h; in series [13], 3.06 h. In addition, the AUC(0-t) (commonly exposure summed from dosing to a finite time, without extrapolation to infinity) in series [11] was found to be 0.368 µM·h; in series [16], 0.65 µM·h. Moreover, the figures for the AUC(0-inf) in series [12] and in series [17] were 0.657 µM·h and 0.417 µM·h, respectively. Also, the half-life at 10 µM in series [1] and in [4] was greater than 1 h in each case. Moreover, the Activity result in series [14] and in series [22] was “Non-Toxic” throughout. For the same compound, the concentration for half-maximal inhibition (IC50) in the series with MIA PaCa-2 [2] was greater than 3000 nM; in the series with MIA PaCa-2 [5] it was 9.1 nM; in [6] it was greater than 3000 nM; with BXPC-3, 50 nM; in series [8], 11 nM; in [23] it was 3.6 nM. In series [15], the F worked out at 11.3%. Also, the clearance (as a rule, the volume of plasma or blood freed of the substance per unit of time) in series [18] was 106 mL/min/kg. Also, the C0 in [19] is 354 ng/mL. The Vd in [20] is 5.2 L/kg. Also, in series [21], the CL/F (as a rule, clearance divided by bioavailability, as obtained after extravascular dosing) turned out to be 835 mL/min/kg. Further, in the series with Panc02, the outcome was Active.
